Data as given in ChEMBL document CHEMBL4411287, “Discovery and optimization of a series of 3-substituted indazole derivatives as multi-target kinase inhibitors for the treatment of lung squamous cell carcinoma” (Eur J Med Chem, 2019).

Legend:
KG-1 = assay: Antiproliferative activity against human KG1 cells after 72 hrs by CCK8 assay; settings: KG-1, 72 h
NCI-H2286 = assay: Antiproliferative activity against human NCI-H2286 cells after 72 hrs by CCK8 assay; settings: NCI-H2286, 72 h
[1] = Tmax in ICR(CD-1) mouse at 10 mg/kg, po administered via gavage by triple quadrupole mass spectrometric analysis; type: ADME, organism-based; settings: in vivo
Procedure, shortened: (§1)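 Dosed by gavage at 1 mg/mL in 1% Tween80/water to male ICR mice, 18-22 g, n=3. Blood taken at 0.25, 0.5, 1, 2, 4, 8 and 24 h. Plasma precipitated with methanol:acetonitrile (1:1) containing internal standard, then UPLC-MS/MS on a C18 column with an ammonium acetate/formic acid–acetonitrile gradient. Tmax read directly from the data; MRT calculated per animal from concentration–time curves.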

[2] = Cmax in ICR(CD-1) mouse at 10 mg/kg, po administered via gavage by triple quadrupole mass spectrometric analysis; type: ADME, organism-based; design: dose 10 mg/kg, route oral; settings: in vivo
Procedure, shortened: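 Oral gavage at 1 mg/mL in 1% Tween80/water to male ICR mice (18-22 g, n=3). Plasma sampled at 0.25, 0.5, 1, 2, 4, 8 and 24 h, protein precipitated with methanol:acetonitrile (1:1) containing internal standard, and quantified by UPLC-triple quadrupole MS. AUC and MRT were taken from per-animal time-concentration curves. Cmax is the maximum plasma level and Tmax the time to reach it.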

[3] = MRT in ICR(CD-1) mouse at 10 mg/kg, po administered via gavage by triple quadrupole mass spectrometric analysis; type: ADME, organism-based; settings: in vivo; procedure, shortened: as §1
[4] = biological target: Tyrosine-protein kinase receptor UFO (Homo sapiens) (UniProt P30530); assay: Inhibition of AXL (unknown origin) at 1000 nM relative to control
[5] = biological target: Cyclin-dependent kinase 4 (Homo sapiens) (UniProt P11802); assay: Inhibition of CDK4 (unknown origin) at 1000 nM relative to control
[6] = biological target: Receptor tyrosine-protein kinase erbB-2 (Homo sapiens) (UniProt P04626); assay: Inhibition of ErbB2 (unknown origin) at 1000 nM relative to control
Procedure, shortened: (§2)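 Purified recombinant kinase domains run in ELISA on precoated poly(Glu,Tyr) 4:1 (20 µg/mL) with 10 µM ATP in 50 mM HEPES pH 7.4, 50 mM MgCl2, 0.5 mM MnCl2, 0.2 mM Na3VO4, 1 mM DTT; 1% DMSO control; 60 min at 37 °C. Phosphotyrosine read by PY99 antibody, HRP anti-mouse IgG, OPD/H2O2 at 490 nm; inhibition = [1−A490/A490control]×100%; two separate experiments.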

[7] = biological target: Mitogen-activated protein kinase 1 (Homo sapiens) (UniProt P28482); assay: Inhibition of ERK2 (unknown origin) at 1000 nM relative to control
Sequence of Mitogen-activated protein kinase 1 (Homo sapiens) (P28482 whole entry): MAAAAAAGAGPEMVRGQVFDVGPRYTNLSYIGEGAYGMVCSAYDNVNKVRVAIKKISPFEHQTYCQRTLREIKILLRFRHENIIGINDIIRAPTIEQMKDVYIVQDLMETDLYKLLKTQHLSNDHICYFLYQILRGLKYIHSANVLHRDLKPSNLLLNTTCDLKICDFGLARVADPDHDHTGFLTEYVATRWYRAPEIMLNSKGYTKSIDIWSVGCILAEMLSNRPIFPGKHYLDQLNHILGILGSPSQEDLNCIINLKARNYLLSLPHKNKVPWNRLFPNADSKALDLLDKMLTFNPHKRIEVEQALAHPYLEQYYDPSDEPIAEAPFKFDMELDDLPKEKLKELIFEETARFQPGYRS

[8] = biological target: Tyrosine-protein kinase JAK1 (Homo sapiens) (UniProt P23458); assay: Inhibition of JAK1 (unknown origin) at 1000 nM relative to control; procedure, shortened: as §2
[9] = biological target: Cyclin-dependent kinase 1 (Homo sapiens) (UniProt P06493); assay: Inhibition of CDK1 (unknown origin) at 100 nM relative to control
Sequence of Cyclin-dependent kinase 1 (Homo sapiens) (P06493 whole entry, looked up): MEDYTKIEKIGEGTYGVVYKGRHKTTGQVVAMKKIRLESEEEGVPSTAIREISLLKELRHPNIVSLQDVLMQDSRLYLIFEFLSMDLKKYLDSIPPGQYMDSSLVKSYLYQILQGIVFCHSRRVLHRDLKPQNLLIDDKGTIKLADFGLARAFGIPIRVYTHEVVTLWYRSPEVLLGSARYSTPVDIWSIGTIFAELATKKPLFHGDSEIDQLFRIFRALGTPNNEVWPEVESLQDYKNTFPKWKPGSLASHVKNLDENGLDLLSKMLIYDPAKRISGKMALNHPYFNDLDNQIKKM

[10] = biological target: Cyclin-dependent kinase 6 (Homo sapiens) (UniProt Q00534); assay: Inhibition of CDK6 (unknown origin) at 100 nM relative to control
Sequence of Cyclin-dependent kinase 6 (Homo sapiens) (Q00534 whole entry): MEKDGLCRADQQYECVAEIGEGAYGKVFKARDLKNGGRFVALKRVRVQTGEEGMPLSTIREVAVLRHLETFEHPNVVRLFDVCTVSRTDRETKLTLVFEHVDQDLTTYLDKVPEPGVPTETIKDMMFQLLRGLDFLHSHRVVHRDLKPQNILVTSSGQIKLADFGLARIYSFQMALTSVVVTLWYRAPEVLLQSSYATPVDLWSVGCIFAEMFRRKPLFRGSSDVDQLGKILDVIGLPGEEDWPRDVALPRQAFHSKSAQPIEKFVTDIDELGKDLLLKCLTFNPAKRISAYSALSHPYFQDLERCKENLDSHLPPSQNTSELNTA

[11] = biological target: Fibroblast growth factor receptor 2 (Homo sapiens) (UniProt P21802); assay: Inhibition of FGFR2 (unknown origin) at 100 nM relative to control; procedure, shortened: as §2
Sequence of Fibroblast growth factor receptor 2 (Homo sapiens) (P21802 22-821 limits assumed): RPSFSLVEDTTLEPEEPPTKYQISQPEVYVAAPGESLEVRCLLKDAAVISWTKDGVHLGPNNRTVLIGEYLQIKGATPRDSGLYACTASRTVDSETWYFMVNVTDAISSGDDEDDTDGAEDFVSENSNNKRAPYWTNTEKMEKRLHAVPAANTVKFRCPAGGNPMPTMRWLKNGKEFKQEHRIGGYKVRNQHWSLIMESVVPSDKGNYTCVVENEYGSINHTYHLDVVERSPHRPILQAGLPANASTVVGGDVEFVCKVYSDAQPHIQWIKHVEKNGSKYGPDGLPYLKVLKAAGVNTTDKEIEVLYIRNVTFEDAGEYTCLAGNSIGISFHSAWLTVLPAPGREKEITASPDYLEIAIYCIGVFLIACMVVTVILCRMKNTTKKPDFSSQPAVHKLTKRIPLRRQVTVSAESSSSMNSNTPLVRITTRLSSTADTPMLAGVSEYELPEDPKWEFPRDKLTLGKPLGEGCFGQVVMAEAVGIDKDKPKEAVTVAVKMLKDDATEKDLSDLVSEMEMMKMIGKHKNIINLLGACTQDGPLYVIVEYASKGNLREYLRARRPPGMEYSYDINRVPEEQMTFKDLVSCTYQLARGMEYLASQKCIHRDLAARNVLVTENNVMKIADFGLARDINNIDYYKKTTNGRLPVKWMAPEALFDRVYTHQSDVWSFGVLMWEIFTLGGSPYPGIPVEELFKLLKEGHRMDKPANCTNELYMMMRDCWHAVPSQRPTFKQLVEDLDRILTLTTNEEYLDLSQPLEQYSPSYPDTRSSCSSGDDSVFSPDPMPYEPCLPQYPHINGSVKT

[12] = biological target: Fibroblast growth factor receptor 4 (Homo sapiens) (UniProt P22455); assay: Inhibition of FGFR4 (unknown origin) at 100 nM relative to control; procedure, shortened: as §2
Sequence of Fibroblast growth factor receptor 4 (Homo sapiens) (P22455 22-802 limits assumed): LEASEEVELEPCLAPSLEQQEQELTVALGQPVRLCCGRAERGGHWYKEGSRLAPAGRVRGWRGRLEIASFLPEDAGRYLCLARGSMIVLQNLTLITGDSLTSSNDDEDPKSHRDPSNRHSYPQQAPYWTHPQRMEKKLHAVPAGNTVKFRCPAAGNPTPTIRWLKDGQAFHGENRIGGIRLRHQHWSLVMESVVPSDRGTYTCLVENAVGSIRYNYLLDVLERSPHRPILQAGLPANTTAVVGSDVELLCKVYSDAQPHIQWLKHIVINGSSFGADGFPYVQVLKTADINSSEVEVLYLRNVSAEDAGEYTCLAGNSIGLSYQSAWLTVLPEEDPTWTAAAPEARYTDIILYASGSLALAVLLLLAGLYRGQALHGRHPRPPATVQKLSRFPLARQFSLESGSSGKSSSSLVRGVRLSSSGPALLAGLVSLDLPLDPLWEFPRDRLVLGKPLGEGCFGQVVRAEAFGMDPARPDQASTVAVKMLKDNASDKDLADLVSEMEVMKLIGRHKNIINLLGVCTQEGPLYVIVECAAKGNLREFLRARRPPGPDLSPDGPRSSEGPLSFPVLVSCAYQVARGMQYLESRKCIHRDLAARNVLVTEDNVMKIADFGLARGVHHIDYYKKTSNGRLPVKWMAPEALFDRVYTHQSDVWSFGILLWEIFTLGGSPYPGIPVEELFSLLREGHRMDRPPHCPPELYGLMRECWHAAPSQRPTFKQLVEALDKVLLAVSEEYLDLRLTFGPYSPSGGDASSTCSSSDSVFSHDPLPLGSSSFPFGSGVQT

[13] = biological target: Insulin-like growth factor 1 receptor (Homo sapiens) (UniProt P08069); assay: Inhibition of IGF1R (unknown origin) at 100 nM relative to control; procedure, shortened: as §2
[14] = biological target: Platelet-derived growth factor receptor alpha (Homo sapiens) (UniProt P16234); assay: Inhibition of PDGFR-alpha (unknown origin) at 100 nM relative to control; procedure, shortened: as §2
Sequence of Platelet-derived growth factor receptor alpha (Homo sapiens) (P16234 whole entry): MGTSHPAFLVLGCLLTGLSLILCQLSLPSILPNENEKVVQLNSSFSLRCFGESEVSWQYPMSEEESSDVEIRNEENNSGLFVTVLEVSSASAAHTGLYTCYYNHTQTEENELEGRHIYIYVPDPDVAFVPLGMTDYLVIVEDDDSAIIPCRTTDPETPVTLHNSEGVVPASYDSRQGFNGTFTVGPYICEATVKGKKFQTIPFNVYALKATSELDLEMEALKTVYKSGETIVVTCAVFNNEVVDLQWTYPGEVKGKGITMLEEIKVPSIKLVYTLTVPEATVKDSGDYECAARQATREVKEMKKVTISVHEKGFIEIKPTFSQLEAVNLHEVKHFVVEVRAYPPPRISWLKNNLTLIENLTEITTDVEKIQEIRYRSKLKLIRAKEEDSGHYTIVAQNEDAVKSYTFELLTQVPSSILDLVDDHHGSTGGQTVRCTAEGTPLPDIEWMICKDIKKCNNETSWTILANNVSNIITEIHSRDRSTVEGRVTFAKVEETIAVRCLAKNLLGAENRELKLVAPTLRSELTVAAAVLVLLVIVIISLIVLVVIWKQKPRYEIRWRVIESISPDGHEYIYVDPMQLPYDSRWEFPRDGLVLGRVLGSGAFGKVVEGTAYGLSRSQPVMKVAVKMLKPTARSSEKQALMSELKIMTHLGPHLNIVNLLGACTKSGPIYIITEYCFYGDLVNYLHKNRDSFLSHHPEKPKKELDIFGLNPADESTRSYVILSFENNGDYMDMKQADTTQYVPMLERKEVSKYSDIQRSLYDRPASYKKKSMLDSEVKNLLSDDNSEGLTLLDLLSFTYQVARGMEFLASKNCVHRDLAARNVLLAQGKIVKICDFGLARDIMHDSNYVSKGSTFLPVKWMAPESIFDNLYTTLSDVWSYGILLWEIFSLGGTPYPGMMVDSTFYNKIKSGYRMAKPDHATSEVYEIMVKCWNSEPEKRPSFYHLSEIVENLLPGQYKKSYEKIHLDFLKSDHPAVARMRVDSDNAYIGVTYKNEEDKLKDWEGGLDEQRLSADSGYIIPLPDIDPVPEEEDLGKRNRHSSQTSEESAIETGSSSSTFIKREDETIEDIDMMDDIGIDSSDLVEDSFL

[15] = biological target: ALK tyrosine kinase receptor (Homo sapiens) (UniProt Q9UM73); assay: Inhibition of ALK (unknown origin) at 10 nM relative to control
[16] = biological target: Tyrosine-protein kinase BTK (Homo sapiens) (UniProt Q06187); assay: Inhibition of BTK (unknown origin) at 10 nM relative to control
[17] = biological target: Hepatocyte growth factor receptor (Homo sapiens) (UniProt P08581); assay: Inhibition of c-Met (unknown origin) at 10 nM relative to control
Sequence of Hepatocyte growth factor receptor (Homo sapiens) (P08581 whole entry): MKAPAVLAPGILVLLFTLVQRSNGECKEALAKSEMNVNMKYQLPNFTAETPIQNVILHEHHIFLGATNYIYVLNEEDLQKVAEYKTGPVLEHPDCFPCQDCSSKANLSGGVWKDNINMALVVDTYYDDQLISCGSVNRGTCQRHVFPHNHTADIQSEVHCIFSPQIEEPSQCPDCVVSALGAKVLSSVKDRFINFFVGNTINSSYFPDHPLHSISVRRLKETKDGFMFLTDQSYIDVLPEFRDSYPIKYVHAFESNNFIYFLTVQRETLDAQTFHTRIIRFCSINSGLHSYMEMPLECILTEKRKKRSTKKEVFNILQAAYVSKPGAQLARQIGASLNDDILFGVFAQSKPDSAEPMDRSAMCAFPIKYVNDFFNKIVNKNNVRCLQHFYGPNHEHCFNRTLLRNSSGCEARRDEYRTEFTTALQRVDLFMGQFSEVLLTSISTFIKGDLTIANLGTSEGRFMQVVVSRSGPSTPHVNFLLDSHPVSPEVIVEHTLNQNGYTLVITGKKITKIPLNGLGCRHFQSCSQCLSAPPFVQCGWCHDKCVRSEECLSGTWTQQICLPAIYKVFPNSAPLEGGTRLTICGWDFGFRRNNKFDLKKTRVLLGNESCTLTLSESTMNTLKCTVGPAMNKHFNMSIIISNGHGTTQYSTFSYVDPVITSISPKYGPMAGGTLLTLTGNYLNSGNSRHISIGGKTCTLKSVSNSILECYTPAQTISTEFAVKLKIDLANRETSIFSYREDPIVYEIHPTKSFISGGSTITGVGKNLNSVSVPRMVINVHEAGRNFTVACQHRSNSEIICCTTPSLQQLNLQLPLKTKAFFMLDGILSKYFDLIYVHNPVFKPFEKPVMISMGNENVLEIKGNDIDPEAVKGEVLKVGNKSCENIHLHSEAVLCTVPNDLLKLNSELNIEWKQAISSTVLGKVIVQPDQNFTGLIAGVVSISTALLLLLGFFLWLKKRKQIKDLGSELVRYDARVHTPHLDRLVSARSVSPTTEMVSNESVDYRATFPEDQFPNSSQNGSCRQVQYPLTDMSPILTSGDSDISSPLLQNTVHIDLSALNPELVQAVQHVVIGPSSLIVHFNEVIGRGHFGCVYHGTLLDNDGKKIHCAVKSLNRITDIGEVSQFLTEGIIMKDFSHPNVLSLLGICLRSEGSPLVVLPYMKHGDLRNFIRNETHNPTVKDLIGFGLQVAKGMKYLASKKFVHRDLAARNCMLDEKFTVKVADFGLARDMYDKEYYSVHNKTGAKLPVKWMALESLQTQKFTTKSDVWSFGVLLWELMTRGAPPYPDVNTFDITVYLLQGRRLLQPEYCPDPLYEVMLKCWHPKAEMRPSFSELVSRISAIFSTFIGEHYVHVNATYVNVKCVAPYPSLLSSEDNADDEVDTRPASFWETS
Procedure, shortened: (§3)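 ELISA with purified recombinant kinase on plates precoated with poly(Glu,Tyr) 4:1 at 20 µg/mL. ATP 10 µM in HEPES pH 7.4 buffer with MgCl2, MnCl2, Na3VO4 and DTT. Run 60 min at 37 °C. Detected with anti-phosphotyrosine PY99, HRP secondary antibody and o-phenylenediamine, read at 490 nm. Inhibition % = [1 − A490/A490 control]×100. 1% DMSO as negative control.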

[18] = biological target: Macrophage colony-stimulating factor 1 receptor (Homo sapiens) (UniProt P07333); assay: Inhibition of CSF-1R (unknown origin) at 10 nM relative to control
[19] = biological target: Mitogen-activated protein kinase 1 (Homo sapiens) (UniProt P28482); assay: Inhibition of ERK2 (unknown origin) at 10 nM relative to control
[20] = biological target: Fibroblast growth factor receptor 2 (Homo sapiens) (UniProt P21802); assay: Inhibition of FGFR2 (unknown origin) at 10 nM relative to control; procedure, shortened: as §2
[21] = biological target: Fibroblast growth factor receptor 4 (Homo sapiens) (UniProt P22455); assay: Inhibition of FGFR4 (unknown origin) at 10 nM relative to control; procedure, shortened: as §2
[22] = biological target: Receptor-type tyrosine-protein kinase FLT3 (Homo sapiens) (UniProt P36888); assay: Inhibition of FLT-3 (unknown origin) at 10 nM relative to control; procedure, shortened: as §2
[23] = biological target: Tyrosine-protein kinase JAK2 (Homo sapiens) (UniProt O60674); assay: Inhibition of JAK2 (unknown origin) at 10 nM relative to control; procedure, shortened: as §2
[24] = biological target: Vascular endothelial growth factor receptor 2 (Homo sapiens) (UniProt P35968); assay: Inhibition of VEGFR2 (unknown origin) at 10 nM relative to control; procedure, shortened: as §3
[25] = biological target: Fibroblast growth factor receptor 2 (Homo sapiens) (UniProt P21802); assay: Inhibition of FGFR2 phosphorylation in human SNU-16 cells after 2 hrs by Western blot analysis; type: cell-based
Procedure, shortened: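 SNU-16 cells exposed to compound for 2 h at 37 °C, lysed in 1× SDS sample buffer, resolved by 10% SDS-PAGE and blotted to nitrocellulose; probed for phospho-FGFR, FGFR2, phospho-ERK, ERK and GAPDH, then HRP anti-rabbit or anti-mouse IgG; enhanced chemiluminescence detection.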

NCI-H1581 = assay: Antitumor activity against human NCI-H1581 cells xenografted in po dosed nude mouse assessed as tumor growth inhibition administered as qd for 7 to 10 days; type: functional, organism-based
Procedure, shortened: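 Female nude mice, 4-6 weeks old. NCI-H1581 cells (5×10^6 in 200 µL) injected s.c., grown to 700-800 mm³, then 1-mm³ fragments implanted s.c. by trocar. At 100-150 mm³ animals were randomized (vehicle n=12, treated n=6) and dosed orally once daily for 7 days. Tumours measured twice weekly, volume = length×width²/2. TGI calculated from change in tumour volume versus vehicle on the final day, with Student's t-test.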

Cc1ccc(C(=O)Nc2cccc(C(F)(F)F)c2)cc1-c1ccc2c(-c3cnn(C4CC4)c3)n[nH]c2c1
IC50 (KG-1): 108 nM | IC50 (NCI-H2286): 93 nM | Tmax [1]: 2 h | Cmax [2]: 1120 ng/mL | MRT [3]: 5.71 h | inhibition [4]: 99.8% | inhibition [5]: 0.9% | inhibition [6]: 0% | inhibition [7]: 2.7% | inhibition [8]: 31.2% | inhibition [9]: 1.4% | inhibition [10]: 2.6% | inhibition [11]: 95% | inhibition [12]: 27.2% | inhibition [13]: 8.2% | inhibition [14]: 75.7% | inhibition [15]: 60% | inhibition [16]: 32% | inhibition [17]: 0.2% | inhibition [18]: 65.3% | inhibition [19]: 0.3% | inhibition [20]: 67.8% | inhibition [21]: 8.1% | inhibition [22]: 59.3% | inhibition [23]: 5.4% | inhibition [24]: 90.1% | inhibition [25]: Dose-dependent effect | TGI (NCI-H1581): Dose-dependent effect
